Source: ChEMBL document CHEMBL1124069, “Synthesis and pharmacological characterization of a series of leukotriene analogues with antagonist and agonist activities” (1988)

Legend:
[1] = test system: Cysteinyl leukotriene receptor (Cavia porcellus); assay: Ability to inhibit the contraction induced by 8 nM LTE4 on isolated guinea pig tracheal strips at 10 uM dose; % antagonism / % basal tension; conditions: Trachea
Cavia porcellus [2] = species on record: Cavia porcellus; assay: Ability to inhibit the contraction induced by 8 nM LTE4 on isolated guinea pig tracheal strips at 3.3 uM dose; % antagonism / % basal tension
Cavia porcellus [3] = species on record: Cavia porcellus; assay: Ability to inhibit the contraction induced by 8 nM LTE4 on isolated guinea pig tracheal strips at 50 uM dose; % antagonism / % basal tension, compound was checked against BaCl2 as agonist at specified concentration/14; format: functional, Trachea
Method in brief: (§1)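 Guinea pig tracheal spirals were held at 2 g resting tension and stabilized for 60 min, with bath changes every 15 min. Tissues received two 10-min challenges with 8 nM LTE4, each followed by a 60-min wash. Test compound was then added for 10 min, noting any resting-tension change, before a third LTE4 challenge. % inhibition = (2nd−3rd)/2nd×100, corrected for paired vehicle tissue. Significance was tested by paired t test (p<0.05).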

Cavia porcellus [4] = species on record: Cavia porcellus; assay: Ability to inhibit the contraction induced by 8 nM LTE4 on isolated guinea pig tracheal strips at 1 uM dose; % antagonism / % basal tension; format: functional, Trachea
Method in brief: as §1

Cavia porcellus [5] = species on record: Cavia porcellus; assay: Ability to inhibit the contraction induced by 8 nM LTE4 on isolated guinea pig tracheal strips at 5 uM dose; % antagonism / % basal tension; format: functional, Trachea
Method in brief: as §1

Cavia porcellus [6] = species on record: Cavia porcellus; assay: Ability to inhibit the contraction induced by 8 nM LTE4 on isolated guinea pig tracheal strips at 10 uM dose; % antagonism / % basal tension, Agonist activity was too great to determine if there was any partial antagonism/100; format: functional; conditions: Trachea, filed as agonist
Method in brief: as §1

Cavia porcellus [7] = species on record: Cavia porcellus; assay: Ability to inhibit the contraction induced by 8 nM LTE4 on isolated guinea pig tracheal strips at 4 uM dose; % antagonism / % basal tension; format: functional, Trachea

Ratio [1]	Structure (SMILES)	other results
51	CCCCCCCc1ccc(C/C=C\[C@@H](SCc2ccc(C(=O)O)c(N)c2)[C@@H](O)CCCC(=O)O)cc1	
86	CCCCCCOc1cccc(C/C=C\[C@@H](SCc2ccc(C(=O)O)cc2OC)[C@@H](O)CCCC(=O)O)c1	Ratio (Cavia porcellus [2]): 32; Ratio (Cavia porcellus [3]): 14
66	CCCCCCCc1ccc(C/C=C\[C@@H](SCc2ccc(C(=O)O)cc2N)[C@@H](O)CCCC(=O)O)cc1	
43	CCCCCc1ccc(C/C=C\[C@@H](SCc2ccc(C(=O)O)cc2OC)[C@@H](O)CCCC(=O)O)cc1	
57	CCCCC/C=C/c1cccc(C/C=C\[C@@H](SCc2ccc(C(=O)O)cc2OC)[C@@H](O)CCCC(=O)O)c1	Ratio (Cavia porcellus [4]): 7
34	CCCCCCCc1ccc(C/C=C\[C@@H](SCc2cccc(/C=C/C(=O)O)c2)[C@@H](O)CCCC(=O)O)cc1	
24	CCCCCCOc1ccccc1C/C=C\[C@@H](SCc1ccc(C(=O)O)cc1OC)[C@@H](O)CCCC(=O)O	
38	CCCCCCCc1ccc(C/C=C\[C@@H](SCc2ccc(/C=C/C(=O)O)cc2)[C@@H](O)CCCC(=O)O)cc1	
39	CCCCC/C=C/c1ccc(C/C=C\[C@@H](SCc2ccc(C(=O)O)cc2OC)[C@@H](O)CCCC(=O)O)cc1	
52	CCCCCCCc1cccc(C/C=C\[C@@H](SCc2ccc(C(=O)O)cc2OC)[C@@H](O)CCCC(=O)O)c1	Ratio (Cavia porcellus [5]): 45
68	CCCCCCCc1ccc(C/C=C\[C@@H](SCc2ccc(N)c(C(=O)O)c2)[C@@H](O)CCCC(=O)O)cc1	
4	CCCCCCCc1ccc(C/C=C\[C@@H](Sc2ccc(NC(C)=O)cc2)[C@@H](O)CCCC(=O)O)cc1	
63	CCCCCCCc1ccc(C/C=C\[C@@H](SCc2ccc(C(=O)O)cc2F)[C@@H](O)CCCC(=O)O)cc1	
37	CCCCCCCc1ccc(C/C=C\[C@@H](SCc2ccc(C(=O)O)cc2)[C@@H](O)CCCC(=O)O)cc1	
14	CCCCCCCc1ccc(C/C=C\[C@@H](Sc2cccc(N)c2)[C@@H](O)CCCC(=O)O)cc1	
39	CCCCCCCc1ccc(C/C=C\[C@@H](SCc2cc(C(=O)O)ccc2N)[C@@H](O)CCCC(=O)O)cc1	
39	CCCCCCCc1ccc(C/C=C\[C@@H](SCc2ccccc2C(=O)O)[C@@H](O)CCCC(=O)O)cc1	
	CCCCCCCc1ccc(C/C=C\[C@@H](SCc2cccc(C(=O)O)c2)[C@@H](O)CCCC(=O)O)cc1	Ratio (Cavia porcellus [4]): 16
2	CCCCCCCc1ccc(C/C=C\[C@@H](Sc2ccc(Cl)c(Cl)c2)[C@@H](O)CCCC(=O)O)cc1	
	CCCCCCOc1ccc(C/C=C\[C@@H](SCc2ccc(C(=O)O)cc2OC)[C@@H](O)CCCC(=O)O)cc1	Ratio (Cavia porcellus [6]): Agonist activity was too great to determine if there was any partial antagonism
74	CCCCCCCc1ccc(C/C=C\[C@@H](SCc2ccc(C(=O)O)cc2OC)[C@@H](O)CCCC(=O)O)cc1	Ratio (Cavia porcellus [5]): 31
	CCCc1c(OCC(O)COc2ccc3c(=O)cc(C(=O)O)oc3c2CCC)ccc(C(C)=O)c1O (stereo not drawn) [FPL-55712]	Ratio (Cavia porcellus [7]): 62
24	CCCCCCCc1ccc(C/C=C\[C@@H](SCc2ccc(C(=O)O)cc2[N+](=O)[O-])[C@@H](O)CCCC(=O)O)cc1	
